A selection: hits, their analogues and other compounds. The true share with any hit is near 1.5%.
PKA-R2B activ: PKA-R2B complex activation. activation, % at 11.4 µM. PKA-R2B holoenzyme dissociation, Cy5-IP20 fluorescence polarization; R2B truncated from residue 108, S112A mutant; 0% DMSO only, 100% 113 µM cGMP. actives 0.079% (n = 340,000). AID 504700. P22694+P31323;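 active = activation above a cutoff set at the mean over all compounds plus 3 SD, cut at about 18% in these data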;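 also: higher means more holoenzyme dissociation and a rise in polarization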
Target sequence (P31323 whole entry, looked up, other chains not shown, the tested form may be a part): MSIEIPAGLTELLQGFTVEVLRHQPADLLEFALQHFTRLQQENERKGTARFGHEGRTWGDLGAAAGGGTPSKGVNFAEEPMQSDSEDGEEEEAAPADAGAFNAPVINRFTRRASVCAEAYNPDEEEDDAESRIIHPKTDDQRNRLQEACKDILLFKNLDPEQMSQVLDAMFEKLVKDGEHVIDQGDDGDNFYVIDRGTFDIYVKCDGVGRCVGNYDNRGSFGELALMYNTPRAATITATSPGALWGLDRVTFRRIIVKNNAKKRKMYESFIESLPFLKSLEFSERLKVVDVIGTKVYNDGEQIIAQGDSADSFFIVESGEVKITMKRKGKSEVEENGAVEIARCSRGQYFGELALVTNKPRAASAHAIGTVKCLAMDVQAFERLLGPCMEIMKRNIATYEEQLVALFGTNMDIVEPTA
CRFR2-BP antag: CRF-BP/CRF-R2 complex antagonism; HEK293 CRF-R2/CRF-BP, CRF-induced calcium fluorescence; inhibition, % at 11.8 µM; actives 0.59% (n = 350,000); AID 588475;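 active = inhibition of the ligand-induced calcium signal above about 50% at the single tested concentration, limit read from the data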
SIRT5 block: sirtuin-5 (human) deacylase inhibition; Q9NXA8; Purified SirT5, succinyl-peptide AMC, trypsin-coupled fluorescence; inhibition, % at 15 µM; actives 1.1% (n = 330,000); AID 652115; in the data active = inhibition above about 15%
S100A4 inh HTS: inhibitors of human S100A4 binding to myosin IIA peptide; P26447; S100A4/TAMRA-MyoIIA peptide fluorescence polarization; inhibition, % at 10.7 µM; actives 0.14% (n = 360,000);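 active = mean inhibition of at least 70% across replicates, with every replicate also reaching that level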
Target sequence (P26447 whole entry, looked up): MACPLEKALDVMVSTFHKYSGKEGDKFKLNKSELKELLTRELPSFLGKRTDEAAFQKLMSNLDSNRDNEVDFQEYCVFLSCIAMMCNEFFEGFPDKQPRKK
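Test system – S100A4 monomer (human) · Compound – single-point compound testing · Schedule – 5 min incubation before reading · Probe or stimulus – TAMRA-labelled myosin IIA heavy-chain peptide probe, 5 nM · Benchmarks – neutral control DMSO, positive control TFP · Medium – Calcium-containing HEPES buffer, pH 7.2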
PKA-R1A act: activators of PKA-R1A complex | P00514+P68181 | PKA-R1A dissociation, Cy5-IP20 fluorescence polarization; scaled: DMSO 0%, 113 µM cGMP 100% | activation, % at 11.4 µM | actives 0.083% (n = 340,000);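 active = percent activation above the mean of all tested compounds plus 3 SD, cut at about 19% in these data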;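 also: higher means more PKAc released from R1A so a rise in polarization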
An asterisk follows results filed as active; nt = no result given.

SMILES	PKA-R2B activ	CRFR2-BP antag	SIRT5 block	S100A4 inh HTS	PKA-R1A act
COc1ccc(-c2ccc3n(c2=O)C[C@H]2N[C@@H]3[C@@H](C(=O)N3CCCCC3)[C@@H]2CO)cc1	nt	nt	-78	5	nt
COc1cccc(-c2cccc(-c3nc(C(=O)NCC(F)(F)F)cc4c3[C@H](CCO)N([S@@](=O)C(C)(C)C)C4)c2)c1	nt	nt	1	-20	nt
COc1ccc(NC(=O)Cc2c(SC)c3ccccc3n2Cc2ccccc2)cc1	-6	60*	nt	nt	2
CC1CC2C(C(O)CC3(C)C2CCC3(O)C(=O)CO)C2(C)C=CC(=O)C=C12 (stereo not drawn)	-6	-5	35*	1	-4
Cc1cc(C(=O)NCC2CCCCC2)ccc1[N+](=O)[O-]	-1	6	22*	-1	7
COc1cccc(CC(NC(C)=O)C(=O)NC2CCN(C(=O)C3CCCCC3)CC2)c1OC (stereo not drawn)	-2	-5	-1	0	-1
Cc1cc(C)c(C(=O)C(C)OC(=O)Cc2n[nH]c(=O)c3ccccc23)cc1C (stereo not drawn)	7	-2	15*	-11	-5
CN(C)C(=O)[C@H]1[C@H](CO)[C@H]2Cn3c(ccc(C4=CCCC4)c3=O)[C@@H]1N2CC1CC1	nt	nt	-16	-13	nt
CC1C(=O)Nc2ccccc2N1C(=O)c1ccc(O)cc1 (stereo not drawn)	6	0	-3	-1	-5
CCC1CCCCN1CCCNC(=O)Cn1c(=O)c2cccn2c2ccccc21 (stereo not drawn)	1	-10	-2	9	-2
Cc1nnc(SCC(=O)N2c3ccccc3C(C)(c3ccccc3)CC2(C)C)s1 (stereo not drawn)	-1	-4	nt	nt	-5
O=C(C[C@@H]1C[C@H]2c3cc(NC(=O)c4cccnc4)ccc3O[C@H]2[C@H](CO)O1)NCCc1ccccc1	nt	nt	-1	9	nt
CCOC(=O)c1c(C)nc(C)c(C(=O)OCC)c1-c1ccc(OC)cc1	-17	20	26*	0	5
COc1ccccc1NC(=O)N(C)C[C@H]1Oc2ncc(C#CCN(C)C)cc2C(=O)N([C@@H](C)CO)C[C@H]1C	nt	nt	9	-3	nt
COc1ccc(S(=O)(=O)Nc2cccc3c2O[C@H](CN(C)S(=O)(=O)c2ccc(F)cc2)[C@H](C)CN([C@@H](C)CO)C3=O)cc1	nt	nt	1	2	nt
COc1ccc(S(=O)(=O)Nc2ccc3c(c2)C(=O)N([C@@H](C)CO)C[C@@H](C)[C@@H](CN(C)S(=O)(=O)c2ccc(F)cc2)OCCCC[C@@H](C)O3)cc1	nt	nt	11	11	nt
C[C@H](CO)N1C[C@H](C)[C@@H](CN(C)Cc2ccccc2)Oc2ccc(N(C)C)cc2C1=O	nt	nt	21*	-6	nt
O=C(COC(=O)CNC(=O)c1ccccc1)NC1CCCCC1	-7	-2	-2	1	-7
COc1cccc(CNc2cc(C)ccn2)c1O	-3	2	-1	-1	6
C[C@@H]1CN([C@H](C)CO)C(=O)CCCn2cc(nn2)CO[C@H]1CN(C)S(=O)(=O)c1ccc(Oc2ccccc2)cc1	-3	8	-1	2	5
O=C(COC(=O)CC1CC2CCC1C2)NCc1ccccc1 (stereo not drawn)	-11	1	35*	-11	6
Cc1cccc(C(=O)Nc2scc(-c3ccc(Br)cc3)c2C(=O)O)c1	-3	50*	-3	-8	-5
O=C(CCC1CCCN(Cc2cccc3c2OCO3)C1)NCc1ccc(F)c(F)c1 (stereo not drawn)	3	1	38*	-8	2
C[C@H]1CN([C@@H](C)CO)C(=O)c2cc(NC(=O)Cn3cnnn3)ccc2O[C@@H]1CN(C)S(=O)(=O)c1ccc(F)cc1	nt	nt	31*	-3	nt
COc1ccc(/C=N/NC(=O)c2ccncc2)cc1Cn1nc([N+](=O)[O-])c(Br)c1C	2	-1	20*	0	-2
SMILES	PKA-R2B activ	CRFR2-BP antag	SIRT5 block	S100A4 inh HTS	PKA-R1A act
C[C@@H]1CN([C@H](C)CO)C(=O)Cc2cc(NC(=O)Nc3ccc(F)cc3)ccc2O[C@H]1CN(C)C(=O)Nc1ccccc1	nt	nt	-2	12	nt
O=C(CC(CC(=O)c1ccccc1)c1ccncc1)c1ccccc1	-5	86*	nt	1	-4
CC(=O)Nc1ccc(C(=O)OCc2ccc(Cl)cc2)cc1	2	2	nt	nt	0
COc1ccccc1C1C2=C(N=c3s/c(=C/c4cccc(OCC(=O)O)c4)c(=O)n31)c1ccccc1CC2 (stereo not drawn)	-14	65*	10	-1	-4
COc1ccc(S(=O)(=O)Nc2ccc3c(c2)C(=O)N([C@@H](C)CO)C[C@H](C)[C@H](CN(C)Cc2ccc(Oc4ccccc4)cc2)O3)cc1	nt	nt	38*	-15	nt
O=C(C[C@H]1CC[C@@H]2[C@H](COC[C@H](O)CN2S(=O)(=O)c2ccc(F)cc2)O1)N[C@@H]1CCN(Cc2ccccc2)C1	nt	nt	-4	4	nt
COc1ccc(Cl)cc1NC(=S)NCCC(c1ccccc1)c1ccccc1	-6	9	-3	-2	15
CCC1CCCCN1CCCNC(=O)c1cn(C)c2ccc(S(=O)(=O)N3CCOCC3)cc2c1=O (stereo not drawn)	4	10	-4	-3	-11
Cc1cc(C)c2nc(N3CCC(C(=O)NCC4CCCO4)CC3)sc2c1 (stereo not drawn)	2	-2	27*	3	-18
CCOC1=C/C(=C/c2c(N)n3nc(CC(=O)N4CCCCC4)sc3nc2=O)C=CC1=O	-5	-68	32*	-1	-11
CN(Cc1ccccc1)C(=O)c1ccc(NC(=O)Cc2cccc(NC(=O)C3CCN(C(=O)C4CCCCC4)CC3)c2)cc1	4	12	16*	-23	-7
Cc1ccccc1S(=O)(=O)N1CCCCN2[C@@H](CO)[C@H](c3ccc(-c4cccc(F)c4)cc3)[C@@H]2C1	nt	nt	18*	-5	nt
O=C(CC1CC1)N1[C@@H](CO)[C@@H]2c3ccccc3N(S(=O)(=O)c3ccc(F)cc3)C[C@@H]21	nt	nt	25*	0	nt
CNC[C@H]1Oc2cc(C#CC3(O)CCCC3)ccc2S(=O)(=O)N([C@@H](C)CO)C[C@H]1C	nt	nt	2	3	nt
C=CCc1cc(OC)ccc1OCCN1CC(C)OC(C)C1 (stereo not drawn)	0	0	102*	-5	9
COc1ccc(S(=O)(=O)N(C)C[C@@H]2Oc3cc(C#CC4CC4)ccc3S(=O)(=O)N([C@H](C)CO)C[C@H]2C)cc1	nt	nt	15*	-9	nt
O=C(Nc1ccc2c(c1)OCO2)N[C@@H]1CC[C@@H](CCNC(=O)C2CCCC2)O[C@H]1CO	nt	nt	-1	90*	nt
O=C(Nc1cccc(F)c1)N1CC(=O)N2[C@@H](CO)[C@@H](c3ccc(C#CCC4CCCC4)cc3)[C@@H]2C1	nt	nt	4	-3	nt
C[C@@H]1CN([C@@H](C)CO)C(=O)c2cc(NS(C)(=O)=O)ccc2O[C@@H](C)CCCCO[C@H]1CN(C)C(=O)Nc1ccc(C(F)(F)F)cc1	nt	nt	2	-3	nt
C[C@H](CO)N1C[C@H](C)[C@@H](CN(C)C(=O)Cc2ccccc2)OCCCC[C@H](C)Oc2ccc(N(C)C)cc2C1=O	nt	nt	6	-26	nt
COc1ccc(S(=O)(=O)N(C)C[C@@H]2OCCCC[C@H](C)Oc3ccc(NS(=O)(=O)c4ccc(F)cc4)cc3C(=O)N([C@H](C)CO)C[C@H]2C)cc1	nt	nt	19*	-19	nt
CCC(=O)Nc1ccc2c(c1)OC[C@H](C)N(C(C)=O)C[C@@H](C)[C@@H](OC)CN(C)C2=O	nt	nt	-3	-3	nt

From PubChem BioAssay
